Source: the RNAGym collection of RNA variant scans (doi:10.1126/science.aae0568)
Variants at the floor of the assay were thinned out.

B1: tRNA (parent)
chain: GUUCCGUUGGCGUAAUGGUAACGCGUCUCCCUCCUAAGGAGAAGACUGCGGGUUCGAGUCCCGUACGGAACG

Variants of: B1
Experiment: yeast fitness relative to wild type (ratio to wild type); higher = fitter; tRNA-Arg(CCU), competitive growth, 37 C, YPD
Outline: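 For this measurement, the tRNA-Arg(CCU) gene was varied by chemical synthesis at a 3% per-site mutation rate across 69 sites, and each variant was placed at the native genomic locus in Saccharomyces cerevisiae. The pooled strains went through a 24-hour competition in YPD at 37°C in six parallel replicates, with amplicons from start and end populations read by 100-nucleotide paired-end sequencing. Darwinian fitness relative to wild type followed from the change in each genotype's frequency. Genotypes needed ≥ 100 starting reads, and estimates < 0.5 were set to 0.5.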

| Variant | yeast fitness |
| --- | --- |
| G17C C27U G67C | ≤ 0.5 |
| G18C C24G C46G | ≤ 0.5 |
| G18C C24G C46A | ≤ 0.5 |
| G18A C46U U59C G68A | 0.53 |
| G18C G23A G25C A37G A43C C55G G63A G68A | ≤ 0.5 |
| G18A A20U C31U | 0.545 |
| G17U U35C A37U A57C | ≤ 0.5 |
| G17C C46G | 0.747 |
| G18C C33A A36C G51C | ≤ 0.5 |
| G18A C31U A70G | 0.726 |
| G18A C31U A70U | 0.656 |
| G17C C24G U28A C30U | 0.646 |
| G17C G56C A57G G68U | 0.571 |
| G18C C22U C34G | 0.688 |
| G17C G48C G67C | ≤ 0.5 |
| G17U C24U | 0.84 |
| G18A A20U C29G A37U | 0.563 |
| G18A C30G G44C | 0.646 |
| G17C U53G A70U | 0.564 |
| G17C C27G C29A | ≤ 0.5 |
| G18A C30G G41C | ≤ 0.5 |
| G17C G25C C66U | ≤ 0.5 |
| G18A C31G U47C | ≤ 0.5 |
| G18A A37G C61U | ≤ 0.5 |

| Variant | yeast fitness |
| --- | --- |
| G18A A20U C49G U54A G68U A69U | ≤ 0.5 |
| G18A U26A C27U C49U G58A | ≤ 0.5 |
| G17C G51C C66U | ≤ 0.5 |
| G17C C24A U47A C66U A69U | ≤ 0.5 |
| G18A A20U A36U A65C | 0.706 |
| G18A G25C A70U | 0.555 |
| G18A C30U A40U G44C | ≤ 0.5 |
| G17C C31G A45C U54C C55A | ≤ 0.5 |
| G18A U59C A69G | ≤ 0.5 |
| G18A U59G | 0.776 |
| G18C G23C G39A | ≤ 0.5 |
| G18C G23A G25A C49U C60G | ≤ 0.5 |
| G18A C60A G67A | ≤ 0.5 |
| G18C G25C C33U C61U | ≤ 0.5 |
| G18A G25A C31U | 0.63 |
| G18A C30G G38C | 0.529 |
| G18C C34G G39C | ≤ 0.5 |
| G18C C62G C66A | ≤ 0.5 |
| G18A C31A G56C A69C | ≤ 0.5 |
| G17C G67C | 0.723 |
| G18A C34U G48A A65C | ≤ 0.5 |
| G18A C30A U32A U35G G67A | ≤ 0.5 |
| G17C G51A A65C | ≤ 0.5 |
| G17C G18C C31G A42G | ≤ 0.5 |

| Variant | yeast fitness |
| --- | --- |
| G17C C30G C55G A70G | ≤ 0.5 |
| G18C A20U U53C A69U | ≤ 0.5 |
| G17C U19C C24A U32C | ≤ 0.5 |
| G17C U19C A20G G68U | ≤ 0.5 |
| G18A A36U C61A | ≤ 0.5 |
| G18A G23A A43C U59A | ≤ 0.5 |
| G18C A20G C55U G67C | ≤ 0.5 |
| G18A G41C A42C C49U | 0.522 |
| G18A C29U C30U A57G | ≤ 0.5 |
| G18A U53A U54G | ≤ 0.5 |
| G18C G23A C61A | ≤ 0.5 |
| G18C G23A C61U | ≤ 0.5 |
| G18A U19A C61U | 0.61 |
| G18C C49G C61G | ≤ 0.5 |
| G18A G51C | ≤ 0.5 |
| G17C C33U A43G | ≤ 0.5 |
| G18A G67A | 0.675 |
| G18A G67C | 0.841 |
| G18A G67U | 0.75 |
| G18A C29U | 0.813 |
| G17C C49G | 0.743 |
| G17C G52C U64A | ≤ 0.5 |
| G18A G44A A57G | ≤ 0.5 |
| G17C G48C | 0.709 |

| Variant | yeast fitness |
| --- | --- |
| G18C A57G | 0.715 |
| G17C C66U | 0.705 |
| G18C A36C | ≤ 0.5 |
| G18A G51C A65G | ≤ 0.5 |
| G18A G68C | 0.662 |
| G18C C22A | 0.582 |
| G18A G25A C46U U59C G68A | ≤ 0.5 |
| G18A A36U | 0.66 |
| G17C U35C G51A C66G | ≤ 0.5 |
| G18A G50A | 0.853 |
| G18A G25A C29G C34A G63C | ≤ 0.5 |
| G18C C33G A36C C46A | ≤ 0.5 |
| G18C A43C | 0.719 |
| G18C C24G A36C G38C U54C G58C | ≤ 0.5 |
| G18A C34U A36G | 0.525 |
| G18A A36C G48A | ≤ 0.5 |
| G18A C62A | 0.513 |
| G18A C22G C27G C49U G58A | 0.608 |
| G17C G25C | 0.658 |
| G18A C46A | 0.692 |
| G18A C46G | 0.749 |
| G18A C46U | 0.749 |
| G18C C27U G68C | 0.548 |
| G18A A42C C61A | ≤ 0.5 |

| Variant | yeast fitness |
| --- | --- |
| G18A G51A A57U | 0.536 |
| G18C C24G C34U C49A U64C G67A | ≤ 0.5 |
| G18C C24U C29G C30G | 0.593 |
| G18C C29U | 0.546 |
| G18A C49A A65U | 0.558 |
| G18A G51A A70G | ≤ 0.5 |
| G18A G44C | 0.767 |
| G18A G44A | 0.637 |
| G18C C29G A45G C66U | 0.613 |
| G18A C34U | ≤ 0.5 |
| G18C G23A C24U C61U | ≤ 0.5 |
| G18A A21U U32A G56A | 0.561 |
| G18C C31A A43G G58C A65G | ≤ 0.5 |
| G17C G39C G63A | ≤ 0.5 |
| G17C C62U A65C | 0.593 |
| G18C A57U C61U | ≤ 0.5 |
| G18C C22A C29U A45C | ≤ 0.5 |
| G18C G25C U28G A42G U47C C49U A57U | ≤ 0.5 |
| G17C G23C A43U C49A C66U A70U | 0.603 |
| G17C C29G G39A | ≤ 0.5 |
| G17C U32A C46A | 0.582 |
| G18C C29U A70C | ≤ 0.5 |
| G17C C27U U53G | ≤ 0.5 |
| G17C C33U | 0.556 |

| Variant | yeast fitness |
| --- | --- |
| G17C G56A | 0.709 |
| G17C G56C | 0.633 |
| G18A A42G | 0.692 |
| G17C U47G C66U G67A A69U | ≤ 0.5 |
| G18A C24G G38C | 0.724 |
| G17C U19C A40G U47G | ≤ 0.5 |
| G18C G39C G50A | ≤ 0.5 |
| G18A A42C A69U | 0.542 |
| G17C G44A A45C | ≤ 0.5 |
| G17C U28A C30A C31A | 0.623 |
| G18A C34U A40G U47C | ≤ 0.5 |
| G18C A45C A65C | 0.598 |
| G17C C29A A36G A43U | ≤ 0.5 |
| G18C A36U C55U U59A | ≤ 0.5 |
| G17C C24U | 0.607 |
| G18C C29U C30U G67A | ≤ 0.5 |
| G17C C33G A70G | ≤ 0.5 |
| G18C C29G A36C G44C G50A | 0.526 |
| G18A U28C | 0.739 |
| G18A C27A G68C | ≤ 0.5 |
| G17C G25C C30U A65C | ≤ 0.5 |
| G18C C49U C62U | ≤ 0.5 |
| G18A C24G C27U C62U | ≤ 0.5 |
| G17C C27U C34U A42U | ≤ 0.5 |

| Variant | yeast fitness |
| --- | --- |
| G18C C46U C61G | ≤ 0.5 |
| G18A C24A C31A | ≤ 0.5 |
| G17C G63C C66U | ≤ 0.5 |
| G17C C30G A57C C61G | 0.613 |
| G18A A20U A42G | ≤ 0.5 |
| G18A C46A G63C | 0.604 |
| G18C C34G G58C | ≤ 0.5 |
| G18A C34G C55G A65U | ≤ 0.5 |
| G18A A42C G48A C60A | ≤ 0.5 |
| G18A C22U A40C G68C | ≤ 0.5 |
| G18C G23A G25C A37G A65G | ≤ 0.5 |
| G18C C49U G56C G58A | ≤ 0.5 |
| G17C C29G A65C | 0.629 |
| G18A G25A | 0.665 |
| G18A A45C C55U C61G | ≤ 0.5 |
| G18C A20G C29A C49U A69U | ≤ 0.5 |
| G17C G23C | 0.517 |
| G18C G38A A43U A45G A57G U59C | ≤ 0.5 |
| G17C G39C | 0.59 |
| G18A A20U A36U C62U | ≤ 0.5 |
| G18A C31G G41A G52C C60U C62G C66G | ≤ 0.5 |
| G18C C30U C31G G50A | ≤ 0.5 |
| G18A A70U | 0.956 |
